Molecules are shown by their SMILES.

This data set is described as follows: Toxicity liver stage against HepG2, at 10uM. The format is cell-based. More on the design: test concentration 10 uM, cell line HepG2-A16-CD81EGFP. Particulars: human, HepG2-A16-CD81EGFP cells; read-out: INHIBITION
The gist of the method: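 Uninfected HepG2-A16-CD81EGFP cells, 3 × 10^3 per well, 1536-well, plated on prespotted compound at 10 μM final, parasite-free screening media added to match infected plates; puromycin 10 μM positive, DMSO 0.5% negative; run in parallel with 48 h PbLuc assay at 37 °C, 5% CO2; viability by CellTiter-Glo luminescence, normalized to controls.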
As to `CN(C(=O)OC(C)(C)C)C1CCN(C(=O)c2cc(Cl)c[nH]2)C1` (stereo unspecified), the cytotoxicity at 10 µM worked out at 2.5%.

Take `CC(O)CN1CCC(CN(C)CCC(=O)NC2CCCC2)CC1` (stereo unspecified): the cytotoxicity at 10 µM was -0.663%.

For the compound `c1ccc(C(CNc2ncccn2)N2CCOCC2)nc1` (stereo unspecified), the cytotoxicity at 10 µM is -47.5%.

As for `COCc1nc2ncc3c(=O)n(-c4ccc(C(C)=O)cc4)ccc3n2n1`, the cytotoxicity at 10 µM was -7.03%.

Consider `O=c1ccc2c(n1Cc1cccnc1)CCN(CC1CCOC1)CC2` (stereo unspecified), for which the cytotoxicity at 10 µM amounted to 8.13%.

As for `CCc1noc(C)c1C(=O)N1CCCC1Cn1cccn1` (stereo unspecified), the cytotoxicity at 10 µM is -3.04%.

Consider `CCCn1cnnc1CNC1CCSC1` (stereo unspecified), for which the cytotoxicity at 10 µM was -1.1%.

With `O=C(CCc1nc(-c2cccnc2)no1)N(CC1CCOC1)C1CC1` (stereo unspecified), the cytotoxicity at 10 µM came to 10.8%.

On to `Nc1nnc(CCNc2ncnc3c2CCN(C(=O)C2CC2)C3)s1`, for which the cytotoxicity at 10 µM is -7%.

Regarding `Cc1ccc(CN2C[C@H](OCC3CCN(C)CC3)[C@H]3COC[C@H]32)o1`, the cytotoxicity at 10 µM stood at 6.19%.

In the case of `CCCNC(=O)C(C)n1nc(-c2ccc(C)o2)cc(N)c1=O` (stereo unspecified), the cytotoxicity at 10 µM is -1.15%.

In the case of `O=C(Cc1ccccc1)N1CCC2(CC1)CN(c1ncccn1)CCO2`, the cytotoxicity at 10 µM is -72.3%.

`O=C(NC1CCC1)[C@@H]1CCO[C@@H]2CCN(C3CCCC3)C[C@H]21`: the cytotoxicity at 10 µM amounted to 9.05%.

In the case of `CCN(C(=O)c1cccc2c1OCO2)c1ccccc1`, the cytotoxicity at 10 µM turned out to be 0.944%.

In the case of `CCCN(C(=O)c1ccccn1)c1nc2c(s1)CCc1c-2cnn1C`, the cytotoxicity at 10 µM amounted to 6.23%.

Take `O=C(c1cnc2[nH]c(=O)[nH]c(=O)c2c1)N1CCCC1C1CCCC1` (stereo unspecified): the cytotoxicity at 10 µM was determined as 6.22%.

Turning to `CC(C(=O)Nc1ccnn1C(C)C)N1CCc2nn(C)c(=O)cc2C1` (stereo unspecified), the cytotoxicity at 10 µM is 3.95%.

With `O=C(CCc1ccncc1)N1CCCC(n2cccn2)C1` (stereo unspecified), the cytotoxicity at 10 µM was -5.57%.

For `O=C(CCn1cccn1)N1CCC(c2nnc(-c3ccccn3)o2)CC1`, the cytotoxicity at 10 µM is 0.125%.

For the compound `CS(=O)(=O)N[C@@H]1CN(Cc2ccccc2)C[C@H]1O`, the cytotoxicity at 10 µM is -2.92%.

For `CC(C)n1cc(CN2CCCN(C(=O)COC3CCCC3)CC2)cn1`, the cytotoxicity at 10 µM was -15.5%.

`Cc1ccnn1CC(=O)N(C)Cc1cnn(-c2ccccc2)c1`: the cytotoxicity at 10 µM was 9%.

In the case of `O=C(N[C@@H]1CCNC[C@H]1O)c1ccc(F)c(F)c1`, the cytotoxicity at 10 µM came to 5.79%.

Turning to `CC(C)c1nnc2n1CCN(Cc1csc(-c3cnn(C)c3)n1)C2`, the cytotoxicity at 10 µM is -2.17%.

As to `Clc1ccccc1C1(c2ccnc(C3CC3)n2)CCNCC1`, the cytotoxicity at 10 µM worked out at 7.89%.

Turning to `CC1CCN(c2ccc(NC(=O)CCn3cccn3)cc2)CC1`, the cytotoxicity at 10 µM was -10.6%.

As to `CCN1CCN(c2ncc(-c3cc(C)no3)c(-c3ccoc3C)n2)CC1`, the cytotoxicity at 10 µM turned out to be 1.16%.

In the case of `COC(=O)CN1N=C(C(=O)N2CCCC2)S(=O)(=O)c2ccccc21`, the cytotoxicity at 10 µM was -8.25%.

As for `O=C(NC1CCN(Cc2ccc(F)cc2)CC1)c1ccc2c(c1)CCC2`, the cytotoxicity at 10 µM is 2.55%.

`Cn1cnnc1C1CCCN(C(=O)c2cc(C3CC3)on2)C1` (stereo unspecified): the cytotoxicity at 10 µM stood at 5.14%.

For `CCCS(=O)(=O)N1CC(=O)N(Cc2ccccc2OC)CC(O)C1` (stereo unspecified), the cytotoxicity at 10 µM was -7.44%.

In the case of `Cc1nnc(C2CCN(C(=O)c3cnc4ccccc4n3)CC2)s1`, the cytotoxicity at 10 µM was determined as 7.1%.

For the compound `O=C(NCCc1ccccn1)C1CC(=O)N(CC(F)(F)F)C1` (stereo unspecified), the cytotoxicity at 10 µM is -25.2%.

Take `CCC[C@@H]1CN(Cc2ccc(C(F)(F)F)nc2)C[C@H]1NS(C)(=O)=O`: the cytotoxicity at 10 µM came out at 10.5%.

`c1ccc(OCC2CC3(CCN(CC4CCOCC4)CC3)CO2)nc1` (stereo unspecified): the cytotoxicity at 10 µM was -1.37%.

`CC(C)CCN1C2(CCN(C(=O)CN(C)C)C2)c2ccccc2S1(=O)=O` (stereo unspecified): the cytotoxicity at 10 µM is -4.14%.

On to `Cc1noc(CN2CCCC(Cn3nc(C)nc3C)C2)n1` (stereo unspecified), for which the cytotoxicity at 10 µM is -5.04%.

In the case of `Cc1ccc(C(=O)N2CC[C@@]3(O)CCCC[C@H]3C2)cc1`, the cytotoxicity at 10 µM is -45.1%.

For the compound `Cc1cc2n(n1)CC(CNCCNC(=O)c1ccc(F)cc1)CN2` (stereo unspecified), the cytotoxicity at 10 µM was determined as 6.15%.

With `Cn1nccc1CCC(=O)N1CCC(c2cnccn2)CC1`, the cytotoxicity at 10 µM was -21.7%.

For the compound `CCc1cc(=O)[nH]c2nnc(SCC(=O)NC)n12`, the cytotoxicity at 10 µM was -4.06%.

In the case of `Cc1nc(C(=O)N2CCOC(c3nc(C(C)C)n[nH]3)C2)c[nH]1` (stereo unspecified), the cytotoxicity at 10 µM was -1.58%.

Regarding `COC(=O)C1CCN(C(=O)Cn2ccc(-c3ccsc3)n2)CC1`, the cytotoxicity at 10 µM is -6.58%.

As for `Cc1ccc(NC2CCN(C(=O)Cc3ccc(C)s3)CC2)nn1`, the cytotoxicity at 10 µM is -3.75%.

For the compound `COCCN1CCn2cc(CNC(=O)C3CCC3)nc2C1`, the cytotoxicity at 10 µM turned out to be 3.68%.

`Cc1ccc2[nH]c(C(=O)N3CCCC3Cn3cccn3)cc2c1` (stereo unspecified): the cytotoxicity at 10 µM was -12%.

`CC(=O)N1CCCC(c2ccc(C(=O)NC3CCCC3)cn2)C1` (stereo unspecified): the cytotoxicity at 10 µM was 0.692%.

Consider `CC(C)(C)c1cnc(CN2CCCS(=O)(=O)CC2)o1`, for which the cytotoxicity at 10 µM was -3.97%.

For the compound `COc1cccc(CN2CC3(CCNCC3)CCC2=O)c1OC`, the cytotoxicity at 10 µM came to 6.39%.

For `O=C(Cc1cccc(F)c1F)NS(=O)(=O)c1cncc(Cl)c1`, the cytotoxicity at 10 µM was 14.5%.

Consider `CCc1c(C)sc2ncnc(N3CCN(C4CCOCC4)CC3)c12`, for which the cytotoxicity at 10 µM is 8.48%.

With `N#Cc1cccc(OCCN2CCCC2C(=O)N2CCSCC2)c1` (stereo unspecified), the cytotoxicity at 10 µM is 9.06%.

For the compound `Cc1cn(CC(=O)NC2CCN(S(C)(=O)=O)CC2)c2ccccc12`, the cytotoxicity at 10 µM turned out to be 1.44%.

Take `O=C(NC1CCCN(CCCc2ccccc2)C1)c1ccc(Cl)s1` (stereo unspecified): the cytotoxicity at 10 µM was 57.5%.

Consider `CCOc1ccc(Cl)c(C(=O)N2CCCC(N3CCCC3)C2)n1` (stereo unspecified), for which the cytotoxicity at 10 µM came out at 8.29%.

Take `COCc1nc(CNC2CCSC2)no1` (stereo unspecified): the cytotoxicity at 10 µM was -1.37%.

Regarding `CC(NCc1cccc(NC(=O)C2CCCCC2)c1)c1cnn(C)c1` (stereo unspecified), the cytotoxicity at 10 µM is -0.26%.

With `CC(C)(C)c1cc2ncn(CCCN3CCCCC3CO)c(=O)c2s1` (stereo unspecified), the cytotoxicity at 10 µM is -5.39%.

Take `c1cnc(NC[C@H]2OC[C@@H]3CCN(Cc4ccncc4)C[C@@H]32)nc1`: the cytotoxicity at 10 µM was -4.61%.

Consider `Cc1cccc(C(=O)Nc2cccc3c2C(=O)NC3)n1`, for which the cytotoxicity at 10 µM stood at 1.14%.

Turning to `Cc1noc(C)c1C1CCCN1C(=O)c1cn2ccsc2n1` (stereo unspecified), the cytotoxicity at 10 µM was determined as 12.3%.

Regarding `O=C(c1ccco1)N1CCO[C@@H]2CN(Cc3nccs3)CC[C@@H]2C1`, the cytotoxicity at 10 µM is -111%.

For `O=C(NCCc1nc(C2CC2)no1)[C@H]1CNC[C@H](C(=O)N2CCCC2)C1`, the cytotoxicity at 10 µM was -107%.

With `CCN(Cc1c(C)nn(CC)c1C)S(=O)(=O)c1cn(C)nc1C`, the cytotoxicity at 10 µM was found to be 7.36%.

As to `CCCC(=O)NCC(=O)NC(c1ccc(Cl)cc1)C(F)(F)F` (stereo unspecified), the cytotoxicity at 10 µM is -3.63%.

For the compound `Cc1noc2nc(C3CCN(Cc4ccccn4)CC3)cc(C(F)F)c12`, the cytotoxicity at 10 µM was -13%.

As for `COC(=O)c1cccn1C1CCN(Cc2nc3ccccc3o2)CC1`, the cytotoxicity at 10 µM amounted to 1.81%.

On to `COC(=O)CCC(=O)N1CCc2nc(C(=O)N3CCCCC3)sc2CC1`, for which the cytotoxicity at 10 µM was determined as 15.4%.

For `Cc1nn(C)c(C)c1OCC(=O)NCc1cccc(C(=O)O)c1`, the cytotoxicity at 10 µM was -3.83%.

Take `Cc1nnc(C2CCN(C(=O)c3ccc4nccnc4c3)CC2)s1`: the cytotoxicity at 10 µM stood at 5.05%.

On to `O=C(NC1=NCCCN1c1ccc(Cl)cc1)c1cccc(Cl)c1`, for which the cytotoxicity at 10 µM was -17.5%.

Regarding `O=C1CN(c2ccc(CNc3cncc(-n4cccn4)n3)cc2)CCN1`, the cytotoxicity at 10 µM was -13.3%.

For the compound `COCCN1CCN(CC(O)c2cc(OC)ccc2OC)CC1` (stereo unspecified), the cytotoxicity at 10 µM is 3%.

In the case of `COc1ccc(C(=O)O)cc1-c1cccc2c1CCNC2`, the cytotoxicity at 10 µM was 0.979%.

With `CCc1nc(C)sc1CNC1CCN(Cc2ccccc2)C1` (stereo unspecified), the cytotoxicity at 10 µM was -31.7%.

As for `CC1N(C)C(=O)COC12CCN(Cc1ccsc1)CC2` (stereo unspecified), the cytotoxicity at 10 µM is -5.24%.

Turning to `O=C(CCc1ccsc1)N1CCC(Cc2ccc(CO)cc2)C1` (stereo unspecified), the cytotoxicity at 10 µM was 14.7%.

For the compound `CC(=O)N1CCC1c1cc(NC2CCOCC2)nc(C)n1` (stereo unspecified), the cytotoxicity at 10 µM was determined as 1.79%.

For the compound `COCC1CC2(CCN(c3cc(OC)ncn3)CC2)CN1C(C)C` (stereo unspecified), the cytotoxicity at 10 µM was -108%.

As to `CN(Cc1cccnc1)C1CC2(CCN(Cc3cccnc3)CC2)C1`, the cytotoxicity at 10 µM was -87.2%.

As to `CN1CCOC(CNCCOc2ccc(C#N)cc2)C1` (stereo unspecified), the cytotoxicity at 10 µM stood at 9.34%.

Regarding `O=C(NCC1CC1)C1CSCN1S(=O)(=O)c1cc(F)cc(F)c1` (stereo unspecified), the cytotoxicity at 10 µM is 6.35%.

Consider `c1cncc(-c2nnn3c2COCC(CNCC2CCOCC2)C3)c1` (stereo unspecified), for which the cytotoxicity at 10 µM was -75.4%.

As to `Cc1noc(C)c1CN1CC[C@H]2[C@@H]1CCC(=O)N2CC1CCOCC1`, the cytotoxicity at 10 µM is -1.38%.

With `CCN(CC)C(=O)c1nc2c(s1)CCN(C(=O)Nc1ccccc1)CC2`, the cytotoxicity at 10 µM worked out at 12%.

Turning to `OCC1(NCc2cnc(-c3ccsc3)s2)CCOCC1`, the cytotoxicity at 10 µM is -3.1%.

For the compound `CN1C(=O)COc2ccc(NC(=O)CCc3nc4cccnc4[nH]3)cc21`, the cytotoxicity at 10 µM is -1.23%.

Consider `Cc1ccc(-c2cn3c(n2)CO[C@@H](CNCc2cnn(C)c2)C3)cc1`, for which the cytotoxicity at 10 µM was -1.23%.

`CC(C)OCc1ncn2c1CN(Cc1ccoc1)CCC2`: the cytotoxicity at 10 µM was -75.7%.

Take `CN(C)C(=O)c1cc(S(=O)(=O)N2CCCC2Cn2ccnc2)cn1C` (stereo unspecified): the cytotoxicity at 10 µM was found to be 12.2%.

Turning to `c1ccc(-c2ncc3c(n2)C2(CCN(CC4CC4)C2)COC3)cc1` (stereo unspecified), the cytotoxicity at 10 µM amounted to 0.975%.

On to `CSCC[C@@H](CO)Nc1ccc(-c2nc(C3CC3)no2)cn1`, for which the cytotoxicity at 10 µM was found to be 0.957%.

With `O=C1CCCC2(CCN(C(=O)c3cnccn3)CC2)N1`, the cytotoxicity at 10 µM is -12.9%.

On to `CN(Cc1ccc(C#N)cc1)Cn1nccc1-c1cccnc1`, for which the cytotoxicity at 10 µM is 8.4%.

As for `CN(C)C(C(=O)N1CC(c2ccccn2)C1)c1cccc(F)c1` (stereo unspecified), the cytotoxicity at 10 µM is -0.95%.

In the case of `CN(C)C(CNC(=O)c1cccc(-n2cnnn2)c1)c1ccccc1Cl` (stereo unspecified), the cytotoxicity at 10 µM is -6.08%.

For the origin of these results see ChEMBL document CHEMBL4513216, “Probing the Open Global Health Chemical Diversity Library for Multistage-Active Starting Points for Next-Generation Antimalarials” (ACS Infect Dis, 2020).
